molecular target: T1, C-C chemokine receptor type 1 (Homo sapiens, UniProt P32246); assay: Displacement of [125I]MIP-1alpha from CCR1 in human THP1 cells; type: cell-based, THP-1
T1 sequence (P32246 whole entry): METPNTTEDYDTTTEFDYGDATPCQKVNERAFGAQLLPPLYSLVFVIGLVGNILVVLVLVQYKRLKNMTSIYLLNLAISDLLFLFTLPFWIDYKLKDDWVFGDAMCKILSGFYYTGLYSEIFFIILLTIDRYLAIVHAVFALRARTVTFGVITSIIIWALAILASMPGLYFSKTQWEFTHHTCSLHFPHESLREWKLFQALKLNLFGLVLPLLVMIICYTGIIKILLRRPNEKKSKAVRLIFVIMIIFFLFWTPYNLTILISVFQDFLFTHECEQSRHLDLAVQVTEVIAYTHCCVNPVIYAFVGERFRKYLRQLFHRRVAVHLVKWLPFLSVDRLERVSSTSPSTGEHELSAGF
Outline: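 THP-1 cells, 1 × 105, mixed with WGA PS SPA beads in RPMI 1640 (no phenol red) with 50 mM HEPES, 5 mM MgCl2, 1 mM CaCl2, 0.1% BSA. Compound in 3-fold dilutions, 8 μM to 140 pM final. [125I]-MIP-1α at 0.1 nM final. Incubated 12 h at room temperature, imaged by LEADseeker. Duplicates; IC50 from four-parameter logistic fit after nonspecific correction.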

SMILES | IC50 [nM]
Cc1ccc(C(=O)N[C@@H](C(=O)N2CCC(c3ccc(Cl)cc3)CC2)C(C)C)cc1 | 25
Cc1cccc(C)c1C(=O)N[C@@H](C(=O)N1CCC(c2ccc(Cl)cc2)CC1)C(C)C | 177
CC(C)[C@@H](NC(=O)Cc1ccc(Cl)cc1)C(=O)N1CCC(c2ccc(Cl)cc2)CC1 | 115
CC(C)C(NC(=O)CCc1ccccc1)C(=O)N1CCC(c2ccc(Cl)cc2)CC1 (stereo not given) | 35
CC(C)(C)C(NC(=O)c1ccccc1)C(=O)N1CCC(c2ccc(Cl)cc2)CC1 (stereo not given) | 259
CC(C)C(NC(=O)c1ccccc1)C(=O)N1CCN(c2ccc(Cl)c(Cl)c2)CC1 (stereo not given) | 375
CC(C)C(NC(=O)c1ccccc1)C(=O)N1CCC(c2ccc(F)cc2)CC1 (stereo not given) | 423
CC(C)[C@@H](NC(=O)c1nc2ccccc2s1)C(=O)N1CCC(c2ccc(Cl)cc2)CC1 | 18
CC[C@@H](C)[C@@H](NC(=O)CC(C)C)C(=O)N1CCC(c2ccc(Cl)cc2)CC1 | 34
CC(C)C(NC(=O)OCc1ccccc1)C(=O)N1CCC(O)(c2ccc(Cl)cc2)CC1 (stereo not given) | 854
CC(C)[C@@H](NC(=O)Cc1cccc(F)c1)C(=O)N1CCC(c2ccc(Cl)cc2)CC1 | 44
CC(O)C(NC(=O)c1ccccc1)C(=O)N1CCC(O)(c2ccc(Cl)cc2)CC1 (stereo not given) | 2830
CC(C)[C@@H](NC(=O)CC1CCCCC1)C(=O)N1CCC(c2ccc(Cl)cc2)CC1 | 8
CC(C)[C@@H](NC(=O)c1cc2ccccc2s1)C(=O)N1CCC(c2ccc(Cl)cc2)CC1 | 58
CC[C@@H](NC(=O)Cc1ccccc1)C(=O)N1CCC(c2ccc(Cl)cc2)CC1 | 50
CC(C)[C@@H](NC(=O)CCc1ccc(F)cc1)C(=O)N1CCC(c2ccc(Cl)cc2)CC1 | 70
CC(C)C(NS(=O)(=O)Cc1ccccc1)C(=O)N1CCC(c2ccc(Cl)cc2)CC1 (stereo not given) | 303
CC(C)C(NC(=O)c1ccccc1)C(=O)N1CCC(O)(c2ccc(Br)cc2)CC1 (stereo not given) | 172
CC(C)C(NC(=O)OCc1ccccc1)C(=O)N1CCC(c2ccc(Cl)cc2)CC1 (stereo not given) | 1080
CC(C)C(NC(=O)c1ccccc1)C(=O)N1CCC(c2ccc(Cl)cc2)CC1 (stereo not given) | 55
CC[C@@H](C)[C@@H](NC(=O)Cc1ccccc1)C(=O)N1CCC(c2ccc(Cl)cc2)CC1 | 38
CC(C)[C@@H](NC(=O)Nc1ccccc1)C(=O)N1CCC(c2ccc(Cl)cc2)CC1 | 616
Cc1ccccc1C(=O)NC(C(=O)N1CCC(c2ccc(Cl)cc2)CC1)C(C)(C)C (stereo not given) | 262
CC(C)C(NC(=O)c1ccccc1)C(=O)N1CCN(c2ccc(Cl)cc2)CC1 (stereo not given) | 525

SMILES | IC50 [nM]
CC(C)C(=O)NC(C(=O)N1CCC(c2ccc(Cl)cc2)CC1)C(C)C (stereo not given) | 388
CC(C)[C@@H](NC(=O)CCc1ccccc1F)C(=O)N1CCC(c2ccc(Cl)cc2)CC1 | 18
CCCC(NC(=O)c1ccc2ccccc2c1)C(=O)N1CCC(c2ccc(Cl)cc2)CC1 (racemic) | 191
CC(C)CC(=O)N[C@@H](C(=O)N1CCC(c2ccc(Cl)cc2)CC1)C(C)C | 32
Cc1ccccc1CCC(=O)N[C@@H](C(=O)N1CCC(c2ccc(Cl)cc2)CC1)C(C)C | 19
CC(C)[C@H](NC(=O)c1ccccc1)C(=O)N1CCC(c2ccc(Cl)cc2)CC1 | 14900
Cc1ccccc1C(=O)NC(CC(C)C)C(=O)N1CCC(c2ccc(Cl)cc2)CC1 (stereo not given) | 88
CC(C)[C@@H](NC(=O)NCc1ccccc1)C(=O)N1CCC(c2ccc(Cl)cc2)CC1 | 180
CC(C)CCC(=O)N[C@@H](C(=O)N1CCC(c2ccc(Cl)cc2)CC1)C(C)C | 26
CC(C)C(NC(=O)Cc1ccccc1)C(=O)N1CCC(c2ccc(Cl)cc2)CC1 (stereo not given) | 40
Cc1ccccc1C(=O)NC(C(=O)N1CCC(c2ccc(Cl)cc2)CC1)C(C)C (stereo not given) | 36
Cc1cccc(CCC(=O)N[C@@H](C(=O)N2CCC(c3ccc(Cl)cc3)CC2)C(C)C)c1 | 22
CC(C)[C@@H](NC(=O)Cc1cccc(Cl)c1)C(=O)N1CCC(c2ccc(Cl)cc2)CC1 | 45
CC[C@@H](C)[C@@H](NC(=O)CCc1ccccc1)C(=O)N1CCC(c2ccc(Cl)cc2)CC1 | 66
Cc1ccccc1C(=O)N[C@@H](C(=O)N1CCC(c2ccc(Cl)cc2)CC1)C(C)C | 32
CC(C)C(NC(=O)Oc1ccccc1)C(=O)N1CCC(c2ccc(Cl)cc2)CC1 (stereo not given) | 265
CC(C)C(NC(=O)c1ccccc1)C(=O)N1CC=C(c2ccc(Cl)cc2)CC1 (stereo not given) | 185
CC(C)C(NC(=O)c1ccccc1)C(=O)N1CCC(O)(c2ccc(F)cc2)CC1 (stereo not given) | 933
CC(C)[C@@H](NC(=O)c1ccc(F)c(F)c1)C(=O)N1CCC(c2ccc(Cl)cc2)CC1 | 14
CC(C)[C@@H](NC(=O)c1ccc(F)cc1)C(=O)N1CCC(c2ccc(Cl)cc2)CC1 | 118
CCCC(NC(=O)c1ccccc1)C(=O)N1CCC(O)(c2ccc(Cl)cc2)CC1 (stereo not given) | 521
Cc1cccc(C(=O)N[C@@H](C(=O)N2CCC(c3ccc(Cl)cc3)CC2)C(C)C)c1C | 100
CC(C)CC(NC(=O)c1ccccc1)C(=O)N1CCC(O)(c2ccc(Cl)cc2)CC1 (stereo not given) | 324
CC[C@@H](C)[C@@H](NC(=O)c1ccccc1)C(=O)N1CCC(c2ccc(Cl)cc2)CC1 | 45

SMILES | IC50 [nM]
C/C=C(/NC(=O)c1ccccc1)C(=O)N1CCC(O)(c2ccc(Cl)cc2)CC1 | 370
CC(C)[C@@H](NC(=O)C1CCCC1)C(=O)N1CCC(c2ccc(Cl)cc2)CC1 | 70
CC(C)[C@@H](NC(=O)Cc1ccccc1)C(=O)N1CCC(c2ccc(Cl)cc2)CC1 | 30
Cc1ccc(CCC(=O)N[C@@H](C(=O)N2CCC(c3ccc(Cl)cc3)CC2)C(C)C)cc1 | 105
CC(C)C(NC(=O)c1ccc2ccccc2c1)C(=O)N1CCC(c2ccc(Cl)cc2)CC1 (stereo not given) | 80
CC(C)C(NC(=O)c1ccccc1)C(=O)N1CCC(O)(c2ccc(Cl)cc2)CC1 (stereo not given) | 180
Cc1ccc(CC(=O)N[C@@H](C(=O)N2CCC(c3ccc(Cl)cc3)CC2)C(C)C)cc1 | 140
CC[C@@H](NC(=O)c1ccccc1)C(=O)N1CCC(c2ccc(Cl)cc2)CC1 | 121
CC(C)[C@@H](NC(=O)Cc1ccccc1F)C(=O)N1CCC(c2ccc(Cl)cc2)CC1 | 13
CCCC(NC(=O)c1ccccc1C)C(=O)N1CCC(c2ccc(Cl)cc2)CC1 (racemic) | 152
CC(C)[C@@H](NC(=O)c1cccc(F)c1)C(=O)N1CCC(c2ccc(Cl)cc2)CC1 | 24
CC(C)[C@@H](NC(=O)CC1CCCC1)C(=O)N1CCC(c2ccc(Cl)cc2)CC1 | 20
CC[C@@H](NC(=O)CCc1ccccc1)C(=O)N1CCC(c2ccc(Cl)cc2)CC1 | 85
CSCCC(NC(=O)c1ccccc1)C(=O)N1CCC(O)(c2ccc(Cl)cc2)CC1 (stereo not given) | 539
CC(C)[C@@H](NC(=O)CCCc1ccccc1)C(=O)N1CCC(c2ccc(Cl)cc2)CC1 | 95
O=C(N[C@@H](C(=O)N1CCC(c2ccc(Cl)cc2)CC1)C1CCCCC1)c1ccccc1 | 121
CC(C)[C@@H](NC(=O)NCCc1ccccc1)C(=O)N1CCC(c2ccc(Cl)cc2)CC1 | 543
CC[C@@H](NC(=O)CC(C)C)C(=O)N1CCC(c2ccc(Cl)cc2)CC1 | 152
CC(C)CC(NC(=O)c1ccccc1)C(=O)N1CCC(c2ccc(Cl)cc2)CC1 (stereo not given) | 130
CC(C)[C@@H](NC(=O)CCc1ccccc1)C(=O)N1CCC(c2ccc(Cl)cc2)CC1 | 40
CCCC(NC(=O)c1ccccc1)C(=O)N1CCC(c2ccc(Cl)cc2)CC1 (racemic) | 120
CC(C)[C@@H](NC(=O)CC1CC1)C(=O)N1CCC(c2ccc(Cl)cc2)CC1 | 46
